Results reported in ChEMBL document CHEMBL5303300, “EUbOPEN Chemogenomics Library - Multiplex” (2023).
Values joined by “and” are separate entries in the source; they are usually repeats but may differ in a detail not shown here. Equal values may be shown once.

Test system: Fibroblast
Test: Multiplex assay against human fibroblast
Type: toxicity, cell-based
Details: number of replicates 2
Summary of the method: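 Imaging took place on a CQ1 microscope at 37°C and 5% CO2 once compound had been added to live cells stained at seeding with Hoechst33342, BioTracker Green Microtubule Cytoskeleton Dye, MitoTracker Red and Annexin V Alexa Fluor 680. CellPathfinder machine-learning gating classed cells as Hoechst high-intensity objects or normal cells, classed normal cells as having healthy, pyknosed or fragmented nuclei, and classed pyknosed cells as mitotic or apoptotic. Tubulin, mitochondrial-mass and membrane-permeability phenotypes are per cents of the healthy-nucleus cells.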

[1] = 12 h, 1 µM, compound concentration 1 uM
[2] = 12 h, 10 µM, compound concentration 10 uM
[3] = 24 h, 1 µM, compound concentration 1 uM
[4] = 24 h, 10 µM, compound concentration 10 uM
[5] = 48 h, 1 µM, compound concentration 1 uM
[6] = 48 h, 10 µM, compound concentration 10 uM

## CCn1ccc(Nc2ncc3c(n2)-c2c(nn(C)c2-c2ccc(-c4cnn(C)c4)cc2Cl)CC3)n1
[1]
  Population Apoptotic (%): 36% and 33%
  Population Fragmented Nuclei (%): 11% and 9%
  Population Healthy Nuclei (%): 71% and 65%
  Population Hoechst High Intensity Objects (%): 0%
  Population Membrane Permeable-Phenotype (%): 8% and 7%
  Population Mitochondria Different-Phenotype (%): 1% and 2%
  Population Mitotic Cells (%): 63% and 66%
  Population Normal (%): 99%
  Population Pyknosed Nuclei (%): 17% and 25%
  Population Tubulin-Different-Phenotype (%): 14% and 18%
  Total Cell Count: 258 and 213
[2]
  Population Apoptotic (%): 51% and 48%
  Population Fragmented Nuclei (%): 11%
  Population Healthy Nuclei (%): 75% and 69%
  Population Hoechst High Intensity Objects (%): 0%
  Population Membrane Permeable-Phenotype (%): 5% and 6%
  Population Mitochondria Different-Phenotype (%): 2% and 1%
  Population Mitotic Cells (%): 48% and 51%
  Population Normal (%): 100%
  Population Pyknosed Nuclei (%): 13% and 19%
  Population Tubulin-Different-Phenotype (%): 56% and 41%
  Total Cell Count: 204 and 191
[3]
  Population Apoptotic (%): 40% and 49%
  Population Fragmented Nuclei (%): 10% and 7%
  Population Healthy Nuclei (%): 75% and 66%
  Population Hoechst High Intensity Objects (%): 0%
  Population Membrane Permeable-Phenotype (%): 2% and 6%
  Population Mitochondria Different-Phenotype (%): 0% and 1%
  Population Mitotic Cells (%): 59% and 50%
  Population Normal (%): 100% and 99%
  Population Pyknosed Nuclei (%): 13% and 25%
  Population Tubulin-Different-Phenotype (%): 7% and 8%
  Total Cell Count: 239 and 234
[4]
  Population Apoptotic (%): 60% and 55%
  Population Fragmented Nuclei (%): 8% and 6%
  Population Healthy Nuclei (%): 78% and 77%
  Population Hoechst High Intensity Objects (%): 0%
  Population Membrane Permeable-Phenotype (%): 1% and 4%
  Population Mitochondria Different-Phenotype (%): 1% and 2%
  Population Mitotic Cells (%): 40% and 44%
  Population Normal (%): 100% and 99%
  Population Pyknosed Nuclei (%): 12% and 15%
  Population Tubulin-Different-Phenotype (%): 62% and 39%
  Total Cell Count: 202 and 187
[5]
  Population Apoptotic (%): 71% and 69%
  Population Fragmented Nuclei (%): 13% and 12%
  Population Healthy Nuclei (%): 75% and 67%
  Population Hoechst High Intensity Objects (%): 0%
  Population Membrane Permeable-Phenotype (%): 2% and 3%
  Population Mitochondria Different-Phenotype (%): 0%
  Population Mitotic Cells (%): 28% and 30%
  Population Normal (%): 99% and 100%
  Population Pyknosed Nuclei (%): 11% and 19%
  Population Tubulin-Different-Phenotype (%): 6% and 7%
  Total Cell Count: 252 and 233
[6]
  Population Apoptotic (%): 84% and 82%
  Population Fragmented Nuclei (%): 14% and 8%
  Population Healthy Nuclei (%): 68% and 75%
  Population Hoechst High Intensity Objects (%): 0%
  Population Membrane Permeable-Phenotype (%): 2% and 3%
  Population Mitochondria Different-Phenotype (%): 4% and 3%
  Population Mitotic Cells (%): 15% and 17%
  Population Normal (%): 100%
  Population Pyknosed Nuclei (%): 16%
  Population Tubulin-Different-Phenotype (%): 56% and 38%
  Total Cell Count: 195 and 170

## CN(C)[C@H]1CC[C@H](Nc2ncc3ncnc(Nc4ccc(F)c(Cl)c4)c3n2)CC1
[1]
  Population Apoptotic (%): 68% and 45%
  Population Fragmented Nuclei (%): 26% and 29%
  Population Healthy Nuclei (%): 54% and 50%
  Population Hoechst High Intensity Objects (%): 1% and 0%
  Population Membrane Permeable-Phenotype (%): 4% and 9%
  Population Mitochondria Different-Phenotype (%): 1%
  Population Mitotic Cells (%): 31% and 55%
  Population Normal (%): 98% and 99%
  Population Pyknosed Nuclei (%): 18% and 19%
  Population Tubulin-Different-Phenotype (%): 16% and 11%
  Total Cell Count: 309 and 205
[2]
  Population Apoptotic (%): 31% and 27%
  Population Fragmented Nuclei (%): 30% and 24%
  Population Healthy Nuclei (%): 45% and 51%
  Population Hoechst High Intensity Objects (%): 18% and 10%
  Population Membrane Permeable-Phenotype (%): 2% and 3%
  Population Mitochondria Different-Phenotype (%): 0%
  Population Mitotic Cells (%): 68% and 72%
  Population Normal (%): 81% and 89%
  Population Pyknosed Nuclei (%): 24% and 23%
  Population Tubulin-Different-Phenotype (%): 4% and 3%
  Total Cell Count: 681 and 574
[3]
  Population Apoptotic (%): 54% and 67%
  Population Fragmented Nuclei (%): 28% and 20%
  Population Healthy Nuclei (%): 48% and 63%
  Population Hoechst High Intensity Objects (%): 0%
  Population Membrane Permeable-Phenotype (%): 3% and 6%
  Population Mitochondria Different-Phenotype (%): 1% and 2%
  Population Mitotic Cells (%): 45% and 32%
  Population Normal (%): 100% and 99%
  Population Pyknosed Nuclei (%): 23% and 16%
  Population Tubulin-Different-Phenotype (%): 11% and 13%
  Total Cell Count: 208 and 288
[4]
  Population Apoptotic (%): 18% and 27%
  Population Fragmented Nuclei (%): 27% and 28%
  Population Healthy Nuclei (%): 44% and 47%
  Population Hoechst High Intensity Objects (%): 19% and 27%
  Population Membrane Permeable-Phenotype (%): 6% and 3%
  Population Mitochondria Different-Phenotype (%): 0% and 1%
  Population Mitotic Cells (%): 81% and 72%
  Population Normal (%): 80% and 72%
  Population Pyknosed Nuclei (%): 27% and 24%
  Population Tubulin-Different-Phenotype (%): 5% and 4%
  Total Cell Count: 464 and 636
[5]
  Population Apoptotic (%): 68% and 56%
  Population Fragmented Nuclei (%): 22% and 32%
  Population Healthy Nuclei (%): 61% and 50%
  Population Hoechst High Intensity Objects (%): 2% and 0%
  Population Membrane Permeable-Phenotype (%): 7% and 9%
  Population Mitochondria Different-Phenotype (%): 0%
  Population Mitotic Cells (%): 31% and 43%
  Population Normal (%): 97% and 99%
  Population Pyknosed Nuclei (%): 15% and 17%
  Population Tubulin-Different-Phenotype (%): 10% and 6%
  Total Cell Count: 264 and 218
[6]
  Population Apoptotic (%): 20% and 21%
  Population Fragmented Nuclei (%): 31% and 34%
  Population Healthy Nuclei (%): 38% and 37%
  Population Hoechst High Intensity Objects (%): 22% and 26%
  Population Membrane Permeable-Phenotype (%): 5% and 1%
  Population Mitochondria Different-Phenotype (%): 0%
  Population Mitotic Cells (%): 79% and 78%
  Population Normal (%): 77% and 73%
  Population Pyknosed Nuclei (%): 30% and 27%
  Population Tubulin-Different-Phenotype (%): 5% and 2%
  Total Cell Count: 527 and 613

## COCCN1CCN(CCn2ccc(Nc3ncc4c(n3)-c3c(nn(C)c3-c3ccccc3)C[C@H]4C)n2)CC1
[1]
  Population Apoptotic (%): 48% and 20%
  Population Fragmented Nuclei (%): 9% and 8%
  Population Healthy Nuclei (%): 73% and 72%
  Population Hoechst High Intensity Objects (%): 0%
  Population Membrane Permeable-Phenotype (%): 4% and 8%
  Population Mitochondria Different-Phenotype (%): 0% and 1%
  Population Mitotic Cells (%): 51% and 79%
  Population Normal (%): 100%
  Population Pyknosed Nuclei (%): 16% and 19%
  Population Tubulin-Different-Phenotype (%): 16% and 12%
  Total Cell Count: 202 and 275
[2]
  Population Apoptotic (%): 32% and 46%
  Population Fragmented Nuclei (%): 13% and 20%
  Population Healthy Nuclei (%): 57% and 61%
  Population Hoechst High Intensity Objects (%): 0%
  Population Membrane Permeable-Phenotype (%): 12% and 5%
  Population Mitochondria Different-Phenotype (%): 2%
  Population Mitotic Cells (%): 67% and 53%
  Population Normal (%): 99%
  Population Pyknosed Nuclei (%): 29% and 18%
  Population Tubulin-Different-Phenotype (%): 58% and 32%
  Total Cell Count: 222 and 175
[3]
  Population Apoptotic (%): 51% and 44%
  Population Fragmented Nuclei (%): 10% and 11%
  Population Healthy Nuclei (%): 72% and 69%
  Population Hoechst High Intensity Objects (%): 0%
  Population Membrane Permeable-Phenotype (%): 5% and 4%
  Population Mitochondria Different-Phenotype (%): 0%
  Population Mitotic Cells (%): 48% and 55%
  Population Normal (%): 99%
  Population Pyknosed Nuclei (%): 16% and 19%
  Population Tubulin-Different-Phenotype (%): 14% and 10%
  Total Cell Count: 188 and 271
[4]
  Population Apoptotic (%): 57% and 51%
  Population Fragmented Nuclei (%): 13% and 16%
  Population Healthy Nuclei (%): 59% and 64%
  Population Hoechst High Intensity Objects (%): 1% and 0%
  Population Membrane Permeable-Phenotype (%): 7% and 3%
  Population Mitochondria Different-Phenotype (%): 4% and 5%
  Population Mitotic Cells (%): 42% and 48%
  Population Normal (%): 98% and 100%
  Population Pyknosed Nuclei (%): 27% and 19%
  Population Tubulin-Different-Phenotype (%): 53% and 29%
  Total Cell Count: 201 and 173
[5]
  Population Apoptotic (%): 52% and 60%
  Population Fragmented Nuclei (%): 10% and 12%
  Population Healthy Nuclei (%): 74% and 72%
  Population Hoechst High Intensity Objects (%): 0%
  Population Membrane Permeable-Phenotype (%): 6% and 4%
  Population Mitochondria Different-Phenotype (%): 0%
  Population Mitotic Cells (%): 48% and 39%
  Population Normal (%): 100% and 99%
  Population Pyknosed Nuclei (%): 14% and 15%
  Population Tubulin-Different-Phenotype (%): 12% and 6%
  Total Cell Count: 171 and 271
[6]
  Population Apoptotic (%): 63% and 46%
  Population Fragmented Nuclei (%): 16% and 15%
  Population Healthy Nuclei (%): 65% and 66%
  Population Hoechst High Intensity Objects (%): 0%
  Population Membrane Permeable-Phenotype (%): 8% and 6%
  Population Mitochondria Different-Phenotype (%): 3% and 8%
  Population Mitotic Cells (%): 36% and 53%
  Population Normal (%): 99%
  Population Pyknosed Nuclei (%): 18% and 17%
  Population Tubulin-Different-Phenotype (%): 43% and 17%
  Total Cell Count: 201 and 161
